Measured values from PMC3245783 (Nature neuroscience, 2011).

Tests used:
[1] = test system: formalin-induced nocifensive behavior; test: Formalin-induced pain behavior in mice; assay type: in vivo, mouse; conditions: formalin test, antagonist 1 mg-kg^-1, i.p.
In short: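 Mice get intraplantar 5% formalin (20 μL). Nocifensive behaviour is scored in phase I (0–5 min) and phase II (5–45 min). Test compound is given i.p. at 0.01–1 mg-kg−1. In the antagonism arm, CB1, CB2 and TRPV-1 antagonists are each given at 1 mg-kg−1 i.p. Six mice per group; mean±SEM; two-way ANOVA with Bonferroni versus vehicle-injected controls.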

[2] = target: T1, FLAT-expressing Hek293 cells (Rattus norvegicus, UniProt P97612, DEL9-76); test: [3H]-anandamide accumulation in FLAT-expressing Hek293 cells; assay type: cell-based
T1 sequence (P97612 with tags, fused parts or gaps DEL9-76): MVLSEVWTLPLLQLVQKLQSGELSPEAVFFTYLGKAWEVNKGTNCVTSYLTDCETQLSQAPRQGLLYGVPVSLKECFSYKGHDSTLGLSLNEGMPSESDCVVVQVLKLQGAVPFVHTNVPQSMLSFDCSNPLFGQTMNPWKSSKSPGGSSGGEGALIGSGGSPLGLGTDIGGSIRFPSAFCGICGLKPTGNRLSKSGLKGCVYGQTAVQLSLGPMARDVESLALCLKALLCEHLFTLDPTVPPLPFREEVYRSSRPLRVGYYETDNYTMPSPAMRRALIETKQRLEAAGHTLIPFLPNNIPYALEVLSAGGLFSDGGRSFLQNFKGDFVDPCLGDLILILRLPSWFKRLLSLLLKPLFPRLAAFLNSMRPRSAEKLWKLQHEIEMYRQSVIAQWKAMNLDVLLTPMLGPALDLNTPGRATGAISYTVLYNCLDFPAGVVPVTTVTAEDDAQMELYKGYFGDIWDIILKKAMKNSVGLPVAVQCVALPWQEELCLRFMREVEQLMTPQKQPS

| Structure (SMILES) | effect of antagonist on antinociceptive actions of systemic ARN272 [1] | effect on [3H]-anandamide accumulation ([2]; FLAT-expressing Hek293 cells) | other results |
| --- | --- | --- | --- |
| COc1ccc(C(=O)c2c(C)n(CCN3CCOCC3)c3cc(I)ccc23)cc1 [AM630] | ineffective |  |  |
| CCCCCCCC/C=C\CCCCCCCC(=O)N[C@H](CO)Cc1ccc(O)cc1 [OMDM-1] |  | prevented |  |
| Cc1c(C(=O)NN2CCCCC2)nn(-c2ccc(Cl)cc2Cl)c1-c1ccc(I)cc1 [AM251] | suppressed |  |  |
| CCCCCC=CCC=CCC=CCC=CCCCC(=O)Nc1ccc(O)cc1 [AM404, N-(4-hydroxyphenyl)-eicosa-5,8,11,14-tetraenamide] |  |  | IC50 [2]: 4 µM |
| CCCCC/C=C\C/C=C\C/C=C\C/C=C\CCCC(=O)Nc1ccc(O)cc1C [VDM11] |  | prevented |  |
| CCCCC/C=C\C/C=C\C/C=C\C/C=C\CCCC(=O)NCCO [anandamide, N-arachidonoylethanolamine] |  |  | effect on [3H]-anandamide accumulation ([2]; non-radioactive anandamide 100 μM): prevented |
| CCCCC/C=C\C/C=C\C/C=C\C/C=C\CCCC(=O)NCc1ccoc1 [UCM707] |  | prevented |  |
| CC(C)(C)c1ccc(/C=C/C(=O)Nc2ccc3c(c2)OCCO3)cc1 [AMG9810] | ineffective |  |  |
